Calls of active or inactive are those of the source. No cut-off for these calls is given here.
Legend:
[1] = Inhibition of PI3Kbeta in Beagle dog whole blood assessed as reduction in ADP-induced thrombus formation at 1 uM relative to control; conditions: Canis lupus familiaris, condition thrombotic disease
Rattus norvegicus [2] = test: Insulin sensitizing activity in Sprague-Dawley rat hyperinsulinemic-euglycemic glucose clamp model assessed as total insulin level during infusion of human insulin at 1000 ug/kg/min, iv for 2 mins followed by 50 ug/kg/min, iv for 28 mins measured during clamp 1 (reference value: 2.2 +/- 0.1 nM); format: functional; conditions: time 30 min, 0.5 h
Outline: (§1)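 Anesthetized rats; hyperinsulinemic–euglycemic clamp with human insulin infused. A baseline clamp (Clamp1) was followed by a second clamp (Clamp2) with vehicle or drug i.v. The drug was given as a low dose (1000 μg kg−1 + 50 μg kg min−1) or a high dose (6000 μg kg−1 + 300 μg kg min−1). Steady-state glucose infusion rate for euglycemia was recorded, with plasma glucose, human insulin and total insulin; mean ± SEM, n = 4–5/group.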

Rattus norvegicus [3] = test: Insulin sensitizing activity in Sprague-Dawley rat hyperinsulinemic-euglycemic glucose clamp model assessed as basal total insulin level during infusion of human insulin at 1000 ug/kg/min, iv for 2 mins followed by 50 ug/kg/min, iv for 28 mins (reference value: 0.3 +/- 0.1 nM); format: functional; conditions: time 30 min, 0.5 h; outline: as §1
[4] = Toxicity in Sprague-Dawley rat assessed as change in blood pressure at 30000 ug/kg, iv for 2 mins followed by 1500 ug/kg/min, iv for 28 mins; format: organism-based; conditions: in vivo, 30 mg/kg, 0.5 h, time 30 min
[5] = Toxicity in Sprague-Dawley rat hyperinsulinemic-euglycemic glucose clamp model assessed as change in heart rate at 6000 ug/kg/min, iv for 2 mins followed by 300 ug/kg/min, iv for 28 mins; format: organism-based; conditions: in vivo, 0.5 h, time 30 min
Outline: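 Anesthetized rats underwent two consecutive hyperinsulinemic–euglycemic clamps with human insulin infusion: a baseline Clamp1, then Clamp2 with vehicle or AZD6482 i.v. (n = 4–5/group). Blood pressure and heart rate were followed during control periods and after drug administration. Steady-state glucose infusion rate maintained euglycemia.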

[6] = target: MAP kinase-activated protein kinase 5 (Homo sapiens) (UniProt Q8IW41); test: Inhibition of human MAPKAPK5 at 10 uM relative to control
[7] = target: Dual specificity mitogen-activated protein kinase kinase 1 (Homo sapiens) (UniProt Q02750); test: Inhibition of mitogen activated protein kinase kinase 1 (unknown origin) at 10 uM relative to control
[8] = target: MAP/microtubule affinity-regulating kinase 3 (Homo sapiens) (UniProt P27448); test: Inhibition of human MARK3 at 10 uM relative to control
[9] = target: Ribosomal protein S6 kinase alpha-5 (Homo sapiens) (UniProt O75582); test: Inhibition of human MSK1 at 10 uM relative to control
Chain of Ribosomal protein S6 kinase alpha-5 (Homo sapiens) (O75582 whole entry, looked up, the tested form may be a part): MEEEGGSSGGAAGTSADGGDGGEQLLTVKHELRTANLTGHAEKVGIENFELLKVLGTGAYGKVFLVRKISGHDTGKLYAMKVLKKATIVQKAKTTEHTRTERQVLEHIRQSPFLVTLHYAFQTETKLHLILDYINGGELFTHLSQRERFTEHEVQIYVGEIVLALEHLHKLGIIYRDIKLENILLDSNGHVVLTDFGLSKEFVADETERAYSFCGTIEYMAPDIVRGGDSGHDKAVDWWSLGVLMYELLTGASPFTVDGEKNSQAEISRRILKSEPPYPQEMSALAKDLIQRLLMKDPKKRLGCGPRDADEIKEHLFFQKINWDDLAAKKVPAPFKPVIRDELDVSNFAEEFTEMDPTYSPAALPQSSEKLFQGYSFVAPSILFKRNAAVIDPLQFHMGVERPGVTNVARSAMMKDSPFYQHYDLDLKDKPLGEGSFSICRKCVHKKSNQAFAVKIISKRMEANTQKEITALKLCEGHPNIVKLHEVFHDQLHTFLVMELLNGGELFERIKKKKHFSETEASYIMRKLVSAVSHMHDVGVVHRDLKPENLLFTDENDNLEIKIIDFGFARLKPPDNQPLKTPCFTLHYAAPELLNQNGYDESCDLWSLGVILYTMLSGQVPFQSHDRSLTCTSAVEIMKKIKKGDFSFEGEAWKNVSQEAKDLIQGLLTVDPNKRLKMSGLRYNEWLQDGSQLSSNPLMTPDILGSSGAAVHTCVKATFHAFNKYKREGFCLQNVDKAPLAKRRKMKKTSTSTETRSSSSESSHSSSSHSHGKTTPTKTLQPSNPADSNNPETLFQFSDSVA

Rattus norvegicus [10] = test: Insulin sensitizing activity in Sprague-Dawley rat hyperinsulinemic-euglycemic glucose clamp model assessed as human insulin level during infusion of human insulin at 6000 ug/kg/min, iv for 2 mins followed by 300 ug/kg/min, iv for 28 mins measured during clamp 1 (reference value: 1.7 +/- 0.1 nM); format: functional; conditions: time 30 min, 0.5 h; outline: as §1
[11] = target: SRSF protein kinase 1 (Homo sapiens) (UniProt Q96SB4); test: Inhibition of human SRPK1 at 10 uM relative to control
[12] = target: Serine/threonine-protein kinase pim-3 (Homo sapiens) (UniProt Q86V86); test: Inhibition of human PIM3 at 10 uM relative to control
Rattus norvegicus [13] = test: Insulin sensitizing activity in Sprague-Dawley rat hyperinsulinemic-euglycemic glucose clamp model assessed as total insulin level during infusion of human insulin at 1000 ug/kg/min, iv for 2 mins followed by 50 ug/kg/min, iv for 28 mins measured during clamp 2 (reference value: 2.2 +/- 0.1 nM); format: functional; conditions: time 30 min, 0.5 h; outline: as §1
[14] = target: 3-phosphoinositide-dependent protein kinase 1 (Homo sapiens) (UniProt O15530); test: Inhibition of human PDPK1 at 10 uM relative to control
[15] = target: MAP kinase-activated protein kinase 2 (Homo sapiens) (UniProt P49137); test: Inhibition of MAPK Activated Protein Kinase-2 (unknown origin) at 10 uM relative to control
[16] = target: Lymphokine-activated killer T-cell-originated protein kinase (Homo sapiens) (UniProt Q96KB5); test: Inhibition of human PBK at 10 uM relative to control
Chain of Lymphokine-activated killer T-cell-originated protein kinase (Homo sapiens) (Q96KB5 whole entry): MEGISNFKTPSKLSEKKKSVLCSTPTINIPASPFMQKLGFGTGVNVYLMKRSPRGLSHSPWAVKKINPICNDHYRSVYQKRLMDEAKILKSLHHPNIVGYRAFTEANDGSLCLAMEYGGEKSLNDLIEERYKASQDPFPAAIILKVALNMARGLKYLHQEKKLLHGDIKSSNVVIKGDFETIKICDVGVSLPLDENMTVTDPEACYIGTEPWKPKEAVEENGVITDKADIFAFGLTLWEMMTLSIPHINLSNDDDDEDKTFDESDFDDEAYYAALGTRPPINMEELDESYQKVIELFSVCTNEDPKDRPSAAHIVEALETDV

[17] = target: Ribosomal protein S6 kinase alpha-1 (Homo sapiens) (UniProt Q15418); test: Inhibition of MAPK Activated Protein Kinase-1a (unknown origin) at 10 uM relative to control
[18] = Elimination half life in human at 40.5 to 455.8 mg, iv administered for 3 hrs via infusion by LC-MS/MS analysis; format: ADME, organism-based; conditions: in vivo, dose 40.5-455.8 mg, read-out: beta t1/2
Outline: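 Randomized, double-blind, placebo-controlled single ascending-dose study in healthy male volunteers aged 18–36. Each subject received a 3-h i.v. infusion (0.9–455.8 mg). Plasma levels were measured by protein precipitation and LC-MS/MS (LLOQ 0.005 μm), with non-compartmental PK analysis. Half-life was calculated only for the four highest dose groups. The 3-h sample was taken as Css.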

Canis familiaris = test: Antithrombotic activity in Beagle dog model of arterial thrombosis and bleeding assessed as blood loss at 0.005 to 0.24 ug/kg/min, iv via bolus for 29 mins and measured for 15 mins; format: functional, organism-based; conditions: Canis lupus familiaris
Outline: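 Modified Folts' model of thrombosis in a damaged, stenosed femoral artery of anesthetized dogs. Animals first received saline vehicle. Consecutive i.v. doses then followed, each given over a 30-min period as a bolus (0.03–1.3 μg kg−1) plus an infusion (0.005–0.24 μg kg min−1). Read-outs were cyclic flow reductions, expressed as % restoration of blood flow, plus bleeding time, blood loss and plasma drug exposure. Mean ± SEM, n = 6.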

[19] = target: Tyrosine-protein kinase ZAP-70 (Homo sapiens, UniProt P43403); test: Inhibition of human ZAP70
Chain of Tyrosine-protein kinase ZAP-70 (P43403 whole entry): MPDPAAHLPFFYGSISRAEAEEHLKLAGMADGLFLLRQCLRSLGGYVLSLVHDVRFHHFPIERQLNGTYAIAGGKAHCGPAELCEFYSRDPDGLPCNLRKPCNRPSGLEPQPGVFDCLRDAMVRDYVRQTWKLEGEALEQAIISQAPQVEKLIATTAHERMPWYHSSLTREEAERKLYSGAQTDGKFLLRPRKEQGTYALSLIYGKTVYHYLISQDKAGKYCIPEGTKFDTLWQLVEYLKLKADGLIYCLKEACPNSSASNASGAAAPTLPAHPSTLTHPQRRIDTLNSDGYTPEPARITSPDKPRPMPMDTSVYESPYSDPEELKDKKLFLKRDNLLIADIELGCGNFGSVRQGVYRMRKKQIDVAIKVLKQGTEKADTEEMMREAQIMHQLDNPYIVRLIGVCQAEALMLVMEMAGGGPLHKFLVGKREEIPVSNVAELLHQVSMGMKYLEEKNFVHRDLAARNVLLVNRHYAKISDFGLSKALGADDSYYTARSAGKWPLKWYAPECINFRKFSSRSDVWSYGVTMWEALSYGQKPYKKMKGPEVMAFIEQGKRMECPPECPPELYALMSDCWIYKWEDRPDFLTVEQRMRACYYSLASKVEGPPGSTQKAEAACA

[20] = target: Casein kinase 2 (Homo sapiens) (UniProt P67870+P68400+P19784+Q8NEV1); test: Inhibition of human CK2 at 10 uM relative to control; format: protein assay
[21] = target: Maternal embryonic leucine zipper kinase (Homo sapiens) (UniProt Q14680); test: Inhibition of human MELK at 10 uM relative to control
Chain of Maternal embryonic leucine zipper kinase (Homo sapiens) (Q14680 whole entry, looked up): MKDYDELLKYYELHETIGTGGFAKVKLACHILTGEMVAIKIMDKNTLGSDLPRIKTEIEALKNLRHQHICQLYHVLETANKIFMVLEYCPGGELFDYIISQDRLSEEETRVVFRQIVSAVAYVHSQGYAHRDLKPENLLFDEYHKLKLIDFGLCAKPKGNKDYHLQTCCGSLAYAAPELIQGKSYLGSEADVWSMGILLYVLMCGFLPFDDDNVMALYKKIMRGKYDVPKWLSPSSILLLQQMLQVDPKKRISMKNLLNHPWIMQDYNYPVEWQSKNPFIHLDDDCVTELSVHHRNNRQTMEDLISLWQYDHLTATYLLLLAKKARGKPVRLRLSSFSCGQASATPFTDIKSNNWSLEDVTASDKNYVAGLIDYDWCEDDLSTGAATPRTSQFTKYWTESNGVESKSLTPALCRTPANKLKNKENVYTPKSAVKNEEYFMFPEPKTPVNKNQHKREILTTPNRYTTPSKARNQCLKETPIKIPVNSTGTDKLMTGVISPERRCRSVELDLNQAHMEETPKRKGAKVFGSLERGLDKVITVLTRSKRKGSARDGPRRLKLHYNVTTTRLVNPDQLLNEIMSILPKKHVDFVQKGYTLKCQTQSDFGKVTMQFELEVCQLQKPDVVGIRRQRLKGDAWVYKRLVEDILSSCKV

[22] = target: Calcium/calmodulin-dependent protein kinase kinase 2 (Homo sapiens) (UniProt Q96RR4); test: Inhibition of human CAMKKbeta at 10 uM relative to control
[23] = target: Tyrosine-protein kinase JAK3 (Homo sapiens, UniProt P52333); test: Inhibition of human JAK3
Chain of Tyrosine-protein kinase JAK3 (P52333 whole entry): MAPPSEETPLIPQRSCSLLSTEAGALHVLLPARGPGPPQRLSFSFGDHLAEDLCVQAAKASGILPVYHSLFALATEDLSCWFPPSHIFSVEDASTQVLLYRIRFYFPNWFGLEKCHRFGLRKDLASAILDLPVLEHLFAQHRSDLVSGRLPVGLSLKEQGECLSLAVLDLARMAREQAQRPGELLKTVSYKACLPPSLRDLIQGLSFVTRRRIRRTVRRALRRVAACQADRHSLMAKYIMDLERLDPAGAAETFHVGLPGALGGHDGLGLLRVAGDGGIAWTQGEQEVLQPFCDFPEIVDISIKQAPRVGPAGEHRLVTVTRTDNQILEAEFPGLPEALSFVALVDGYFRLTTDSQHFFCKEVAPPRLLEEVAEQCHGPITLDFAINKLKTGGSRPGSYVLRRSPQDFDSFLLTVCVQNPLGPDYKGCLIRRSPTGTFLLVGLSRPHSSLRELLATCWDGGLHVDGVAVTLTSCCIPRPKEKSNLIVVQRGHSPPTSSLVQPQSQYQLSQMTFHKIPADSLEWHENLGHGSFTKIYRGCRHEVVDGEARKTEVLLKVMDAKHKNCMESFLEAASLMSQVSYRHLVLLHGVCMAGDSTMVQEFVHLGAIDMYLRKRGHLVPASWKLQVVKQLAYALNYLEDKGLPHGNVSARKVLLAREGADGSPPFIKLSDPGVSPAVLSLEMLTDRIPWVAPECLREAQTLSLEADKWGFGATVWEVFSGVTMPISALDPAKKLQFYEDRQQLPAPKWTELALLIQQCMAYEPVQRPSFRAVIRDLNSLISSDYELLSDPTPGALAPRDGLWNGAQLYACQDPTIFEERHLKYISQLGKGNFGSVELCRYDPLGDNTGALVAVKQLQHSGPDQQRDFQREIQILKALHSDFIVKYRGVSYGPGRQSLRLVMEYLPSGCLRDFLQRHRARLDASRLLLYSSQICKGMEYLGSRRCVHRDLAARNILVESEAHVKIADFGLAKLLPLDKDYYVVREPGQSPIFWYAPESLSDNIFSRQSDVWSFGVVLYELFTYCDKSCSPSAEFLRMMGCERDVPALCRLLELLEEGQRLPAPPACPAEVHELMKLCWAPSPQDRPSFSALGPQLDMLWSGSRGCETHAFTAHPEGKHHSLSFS

[24] = Inhibition of PI3Kbeta in Beagle dog whole blood assessed as reduction in ADP-induced platelet aggregation preincubated for 5 mins followed by ADP addition and measured for 6 mins by impedance aggregometry; format: tissue-based; conditions: Canis lupus familiaris
Outline: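 Ex vivo whole blood impedance aggregometry (Multiplate) with ADP as agonist, using blood drawn from anesthetized dogs in the Folts' model. Dogs were given i.v. bolus plus infusion doses over consecutive 30-min periods. Inhibition was related to measured plasma drug concentration to derive EC50. Mean ± SEM, n = 6.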

[25] = target: Homeodomain-interacting protein kinase 2 (Homo sapiens) (UniProt Q9H2X6); test: Inhibition of human HIPK2 at 10 uM relative to control
Chain of Homeodomain-interacting protein kinase 2 (Homo sapiens) (Q9H2X6 whole entry, looked up): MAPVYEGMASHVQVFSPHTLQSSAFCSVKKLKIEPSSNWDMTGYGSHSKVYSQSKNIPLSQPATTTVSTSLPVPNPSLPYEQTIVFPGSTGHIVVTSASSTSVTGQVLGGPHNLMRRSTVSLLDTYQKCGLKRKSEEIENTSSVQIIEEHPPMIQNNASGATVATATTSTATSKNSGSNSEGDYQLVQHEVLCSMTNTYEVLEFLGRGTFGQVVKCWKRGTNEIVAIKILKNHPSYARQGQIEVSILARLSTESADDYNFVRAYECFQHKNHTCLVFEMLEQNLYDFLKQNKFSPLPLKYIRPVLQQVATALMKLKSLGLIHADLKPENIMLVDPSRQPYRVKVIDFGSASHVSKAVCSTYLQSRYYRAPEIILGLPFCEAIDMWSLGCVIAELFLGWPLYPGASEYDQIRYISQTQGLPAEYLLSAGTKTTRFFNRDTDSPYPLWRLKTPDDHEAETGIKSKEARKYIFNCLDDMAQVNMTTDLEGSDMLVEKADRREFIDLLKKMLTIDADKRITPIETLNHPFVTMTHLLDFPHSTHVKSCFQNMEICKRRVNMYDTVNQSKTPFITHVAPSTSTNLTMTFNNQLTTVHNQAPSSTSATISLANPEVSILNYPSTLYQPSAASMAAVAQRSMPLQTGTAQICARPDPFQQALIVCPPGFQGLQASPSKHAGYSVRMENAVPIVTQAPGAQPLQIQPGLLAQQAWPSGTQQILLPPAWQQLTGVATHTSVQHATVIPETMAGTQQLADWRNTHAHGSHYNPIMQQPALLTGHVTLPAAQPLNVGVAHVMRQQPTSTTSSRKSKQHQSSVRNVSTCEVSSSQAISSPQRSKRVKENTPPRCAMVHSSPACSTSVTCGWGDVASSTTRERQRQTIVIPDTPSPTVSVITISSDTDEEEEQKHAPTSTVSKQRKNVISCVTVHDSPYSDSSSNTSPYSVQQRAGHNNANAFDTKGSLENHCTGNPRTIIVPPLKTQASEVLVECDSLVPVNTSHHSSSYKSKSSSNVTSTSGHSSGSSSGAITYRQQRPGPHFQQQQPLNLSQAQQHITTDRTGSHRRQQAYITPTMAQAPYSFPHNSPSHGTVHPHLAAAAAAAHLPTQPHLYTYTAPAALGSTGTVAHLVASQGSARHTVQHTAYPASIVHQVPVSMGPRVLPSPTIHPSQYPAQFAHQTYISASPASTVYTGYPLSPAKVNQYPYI

## Cc1cc([C@@H](C)Nc2ccccc2C(=O)O)c2nc(N3CCOCC3)cc(=O)n2c1 [AZD-6482]
[1]
  inhibition at 1 µM: > 80%
Rattus norvegicus [2]
  Activity: 2.2 nM
Rattus norvegicus [3]
  Activity: 0.3 nM
[4]
  Activity: Non-Toxic
[5]
  Activity: Non-Toxic
[6]
  inhibition: 9.9%
[7]
  inhibition: 11%
[8]
  inhibition: -7.3%
[9]
  inhibition: -4.2%
Rattus norvegicus [10]
  Activity: 1.9 nM
[11]
  inhibition: -9.4%
[12]
  inhibition: -5.9%
Rattus norvegicus [13]
  Activity: 2.2 nM
[14]
  inhibition: 16%
[15]
  inhibition: 13%
[16]
  inhibition: 6.9%
[17]
  inhibition: 1.6%
[18]
  half-life: ~20 min
Canis familiaris
  Activity: inactive
[19]
  IC50: > 999 µM
[20]
  inhibition: 4.2%
[21]
  inhibition: 17%
[22]
  inhibition: 14%
[23]
  IC50: > 201 µM
[24]
  EC50: 0.13 µM
[25]
  inhibition: 1%

— ChEMBL document CHEMBL5678808, “Human target validation of phosphoinositide 3-kinase (PI3K)β: effects on platelets and insulin sensitivity, using AZD6482 a novel PI3Kβ inhibitor” (J Thromb Haemost, 2012)
